Compound activity: PubChem, The Scripps Research Institute Molecular Screening Center
Sampled rows, rich in hits. Any-hit rate of the full collection: about 2.2%.
CHRM1 agonist – human M1 muscarinic receptor agonism. P11229. CHO-K1 hM1, Fluo-8 calcium fluorescence, agonist mode; 0% DMSO, 100% acetylcholine EC100. activation, % at 3 µM. 360,000 tested, 0.33% active;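 active = activation above the run's mean compound activation plus 3 SD, cut at about 16% in these data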;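 also: peak over basal fluorescence ratio within a 140 s kinetic read after compound addition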
CHRM5 antagonist – antagonists of human muscarinic M5 receptor (CHRM5). P08912. inhibition, % at 3 µM. AID 624040. CHO-hM5 cells, Fluo-8 calcium fluorescence, ACh EC80. 360,000 tested, 0.59% active;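 active = inhibition above a per-plate cutoff, the mean of that plate's test compounds plus 3 SD, cut at about 27% in these data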
Target sequence (P08912 whole entry, looked up): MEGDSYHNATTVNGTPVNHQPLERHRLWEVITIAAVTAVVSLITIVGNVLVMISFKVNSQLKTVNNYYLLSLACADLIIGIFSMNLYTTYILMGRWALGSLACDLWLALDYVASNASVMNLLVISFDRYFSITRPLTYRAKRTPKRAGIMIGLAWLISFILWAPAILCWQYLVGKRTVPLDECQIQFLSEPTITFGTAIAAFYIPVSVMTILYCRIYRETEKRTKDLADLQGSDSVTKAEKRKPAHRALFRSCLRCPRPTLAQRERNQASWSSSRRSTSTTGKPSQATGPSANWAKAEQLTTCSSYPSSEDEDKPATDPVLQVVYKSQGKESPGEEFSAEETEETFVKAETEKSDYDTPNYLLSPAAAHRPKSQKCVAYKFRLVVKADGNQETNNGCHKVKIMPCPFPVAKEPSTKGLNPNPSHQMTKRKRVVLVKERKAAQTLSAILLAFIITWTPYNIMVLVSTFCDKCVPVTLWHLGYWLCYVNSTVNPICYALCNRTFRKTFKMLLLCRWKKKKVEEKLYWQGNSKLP
M5 PAM – potentiates acetylcholine response at human M5 receptor | P08912 | CHO-K1 hM5, Fluo-8 calcium, ACh EC20 PAM; 0% = ACh EC20, 100% = ACh EC100 | activation, % at 3 µM | 360,000 tested, 0.3% active | AID 624038;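 active = activation above the run cutoff, the mean activation of all test compounds plus 3 SD, cut at about 18% in these data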
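Assay system: CHO-K1 hM5 cells / Incubation: Fluo-8 loading 80 min at 37 °C plus 30 min room temperature / Technique: Fluo-8 calcium dye fluorescence, kinetic read / Repeats: single replicate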
M1 antag – human CHRM1 antagonism. CHO-K1 hM1, Fluo-8 calcium fluorescence, ACh EC80 antagonist. inhibition, % at 3 µM. 360,000 tested, 1.3% active;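 active = percent inhibition above its own plate's cutoff, namely the mean of that plate's compound wells plus 3 SD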;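 also: peak over basal fluorescence ratio during 140 s after agonist addition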
CHRM5 agonist – CHRM5 agonism in calcium assay | P08912 | CHO-K1 hM5 cells, Fluo-8 calcium fluorescence; 0% DMSO wells, 100% maximal acetylcholine response | activation, % at 3 µM | 360,000 tested, 0.19% active | AID 624037;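 active = activation above the run's mean over test compounds plus 3 SD, cut at about 23% in these data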;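 also: signal is peak over basal fluorescence ratio across the kinetic read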
CHRM1 PAM – positive allosteric modulators of human M1 muscarinic receptor; P11229; CHO-K1 hM1, Fluo-8 calcium fluorescence, ACh EC20; 0% = ACh EC20, 100% = maximal ACh; activation, % at 3 µM; 360,000 tested, 0.088% active; in the data active = activation above about 19%, passing the limit was not always enough
Hits are given with their value; 0 = inactive.

SMILES	CHRM1 agonist	CHRM5 antagonist	M5 PAM	M1 antag	CHRM5 agonist	CHRM1 PAM
CN(CC(=O)NCc1cccc(F)c1)C(=O)c1ccco1	0	0	0	0	0	0
COc1cc(C(=O)Oc2cccc(Nc3ncnc4ccccc34)c2)cc(OC)c1OC	0	29	0	41	0	0
CNc1nc(NCc2ccccc2)c2ccccc2n1	0	0	0	0	0	0
Cc1cccc(C)c1NC(=O)CNCC(=O)Nc1c(C)cccc1C	0	0	0	0	0	0
C=CCSc1nnc(N2C(=O)C(O)=C(C(=O)c3ccco3)C2c2ccccc2F)s1 (stereo unspecified)	0	0	0	0	0	0
CC(=O)OCc1c(C(F)(F)F)nn(C)c1Oc1ccccc1	0	0	19	0	0	0
COc1cc(NC(=O)c2ccco2)c(OC)cc1NC(=O)Nc1ccccc1Cl	0	0	0	30.4	0	0
c1ccc(COc2ccc(CNCc3cccnc3)cc2)cc1	0	0	0	31	0	0
O=[N+]([O-])c1nn(-c2ccc3c(c2)OCCO3)n(O)c1=NC1CCN(Cc2ccccc2)CC1	0	0	0	47	0	0
CCc1ccc(C(=O)C[n+]2cccc3cc(OC)ccc32)cc1	0	0	0	59.4	0	0
COc1ccc(-n2c(C)c(C)c3c(NCCN(C)C)ncnc32)cc1	0	0	29.2	0	0	0
COc1ccc(Cc2nnc(SCC(=O)Nc3ccc(C)cc3)n(N)c2=O)cc1	0	101	0	0	0	0
C[N+]1(CCC(=O)c2ccccc2)CCCCC1	0	0	0	0	0	0
Cc1ccc(S(=O)(=O)NC(=O)C2(C)CCN2C(=O)C2(c3ccc(Cl)cc3)CCC2)nc1 (stereo unspecified)	0	0	0	0	0	0
Cc1ccc(NC2=NCC(Cc3ccc(Br)cc3)S2)cc1 (stereo unspecified)	0	0	0	38.2	0	0
CN(C)c1cc[n+](CC(=O)N2c3ccccc3Sc3ccccc32)cc1	0	0	0	99.7	0	0
O=C(NNC(=S)NC(=O)c1ccccc1)c1cccc([N+](=O)[O-])c1	17	0	0	0	0	0
COc1ccc(Cl)c(-c2cc(C(=O)Nc3ccccc3)[nH]n2)c1	0	0	0	0	0	0
Cc1ccc(CN2CCC(CNC(=O)C3CCCN(c4ncnc5c4nc4n5CCCCC4)C3)CC2)cc1 (stereo unspecified)	0	0	0	97.3	0	0
COc1ccccc1-n1c(C)nc2cc(C(=O)O)ccc21	0	0	19	0	0	0
CCOc1cc(/C=C/C(=O)Nc2ccc(C(=O)NCCN(CC)CC)cc2)ccc1OCC(C)C	0	0	0	64	0	0
O=C(c1ccc2c(=O)n3c(nc2c1)CCCCC3)N1CCN(C(c2ccccc2)c2ccccc2)CC1	0	0	0	78.9	0	0
COc1ccc(CNC(=O)c2sc(=O)n(Cc3ccccc3C)c2C)cc1	33.9	0	0	0	41.4	0
N#Cc1ccccc1S(=O)(=O)N1CCN(CC(=O)Nc2ccccc2C(=O)NC2CC2)CC1	0	0	0	0	0	0
Cc1cc(C(=O)NC2CCCc3c2cnn3-c2cccc(C)c2C)n(C)n1 (stereo unspecified)	0	0	0	34.5	0	0
O=S(=O)(Nc1cc(C(F)(F)F)ccc1N1CCOCC1)c1ccc2ccccc2c1	0	0	0	0	0	0
COc1ccc(S(=O)(=O)N2CCCCC2C(=O)O)cc1OC (stereo unspecified)	0	0	21	0	0	0
CN1CCN(C2=Cc3cc(Cl)ccc3Sc3cc(F)ccc32)CC1	0	44.5	0	81.7	0	0
Cc1cccc(C(=O)NC(=S)N2CCc3ccccc3C2)c1	0	0	0	0	0	0
C/C(=N/NC(=O)c1ccncc1)c1ccc(NC(=O)c2ccc(Cl)cc2Cl)cc1	0	0	0	0	0	0
